These results are taken from ChEMBL document CHEMBL1909539, “Reappraising the structures and distribution of metabolites from black aspergilli containing uncommon 2-benzyl-4H-pyran-4-one and 2-benzylpyridin-4(1H)-one systems” (J Nat Prod, 2011).

SMILES strings stand for the structures. Calls of active or inactive are those of the source. The calls are words filed in the database; no cut-off is given here.

Holding throughout (assay type): functional, organism-based
The subject of assay [1] is Aspergillus fumigatus. The experiment in a line: Antifungal activity against Aspergillus fumigatus NRRL A1100 at 100 ug/ml after 48 hrs. A digest of the protocol:
(§1)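 Yeasts and Aspergillus cultures were dispensed into 96-well plates and compound in DMSO was added (1% DMSO final). Plates were shaken orbitally and OD600 was read at start. After 48 h at 37 °C, humidified, OD600 was read again, and activity was calculated as the change in optical density.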

For assay [2], the system named is Acinetobacter baumannii. In words: Antibacterial activity against Acinetobacter baumannii ATCC BAA-1605 at 100 ug/ml after 24 hrs. The method, boiled down:
(§2)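 Broth growth assay in 96-well plates with test compounds added from DMSO stocks (final DMSO 1%). OD600 was read after brief orbital shaking, then again after 24 h incubation at 37 °C in a humidified incubator. Activity was taken as the change in OD600 between the two readings.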

A further assay relates to Candida parapsilosis. The experiment in a line: Antifungal activity against Candida parapsilosis ATCC 12969 at 100 ug/ml after 48 hrs. A digest of the protocol:
as §1

The next assay has as its system Enterobacter cloacae. The experiment in a line: Antibacterial activity against Enterobacter cloacae ATCC 13047 at 100 ug/ml after 24 hrs. A digest of the protocol: as §2
In the next assay the test system is Burkholderia cepacia. The experiment in a line: Antibacterial activity against Burkholderia cepacia ATCC 25608 at 100 ug/ml after 24 hrs. The method, boiled down:
as §2

A further assay relates to Pseudomonas aeruginosa. In words: Antibacterial activity against Pseudomonas aeruginosa ATCC 10145 at 100 ug/ml after 24 hrs. A digest of the protocol:
as §2

For another assay, the system named is Nakaseomyces glabratus. In words: Antifungal activity against Candida glabrata NRRL Y-65 at 100 ug/ml after 48 hrs. The method, boiled down:
as §1

For assay [3], the system named is Klebsiella pneumoniae. In words: Antibacterial activity against Klebsiella pneumoniae ATCC 33495 at 100 ug/ml after 24 hrs. A digest of the protocol:
as §2

Assay [4] has as its system Pichia kudriavzevii. In words: Antifungal activity against Candida krusei ATCC 27803 at 100 ug/ml after 48 hrs. The method, boiled down:
as §1

The test system of assay [5] is Acinetobacter baumannii. The experiment in a line: Antibacterial activity against Acinetobacter baumannii ATCC 19606 at 100 ug/ml after 24 hrs. The note with it: ATCC 19606 = CIP 70.34 = JCM 6841. A digest of the protocol:
as §2

Assay [6] relates to Staphylococcus aureus. The experiment in a line: Antibacterial activity against Staphylococcus aureus ATCC 700787 at 100 ug/ml after 24 hrs. The method, boiled down:
as §2

For assay [7], the system named is Aspergillus flavus. In words: Antifungal activity against Aspergillus flavus NRRL A1120 at 10 ug/ml after 48 hrs. The method, boiled down: as §1
Assay [8] concerns Staphylococcus aureus. In words: Antibacterial activity against Staphylococcus aureus ATCC 25293 at 100 ug/ml after 24 hrs. The method, boiled down:
as §2

Assay [9] deals with Staphylococcus epidermidis. The experiment in a line: Antibacterial activity against Staphylococcus epidermidis ATCC 12228 at 100 ug/ml after 24 hrs. A digest of the protocol:
as §2

Assay [10] concerns Aspergillus flavus. The experiment in a line: Antifungal activity against Aspergillus flavus NRRL A1120 at 100 ug/ml after 48 hrs. The method, boiled down:
as §1

Assay [11] deals with Klebsiella pneumoniae. The experiment in a line: Antibacterial activity against Klebsiella pneumoniae ATCC 51503 at 100 ug/ml after 24 hrs. The method, boiled down:
as §2

Assay [12] has as its system Escherichia coli. The experiment in a line: Antibacterial activity against Escherichia coli ATCC 11775 at 100 ug/ml after 24 hrs. The method, boiled down:
as §2

The subject of assay [13] is Escherichia coli. In words: Antibacterial activity against Escherichia coli ATCC 10798 at 100 ug/ml after 24 hrs. A digest of the protocol:
as §2

The test system of the next assay is Candida tropicalis. In words: Antifungal activity against Candida tropicalis ATCC 12968 at 100 ug/ml after 48 hrs. The method, boiled down: as §1
Assay [14] concerns Candida albicans. The experiment in a line: Antifungal activity against Candida albicans ATCC 38245 at 100 ug/ml after 48 hrs. A digest of the protocol: as §1
For assay [15], the system named is Candida albicans. In words: Potentiation of antifungal activity of imidazole against Candida albicans ATCC 38245 by broth microdilution assay.
In assay [16] the test system is Aspergillus fumigatus. The experiment in a line: Antifungal activity against Aspergillus fumigatus NRRL A1100 at 10 ug/ml after 48 hrs. A digest of the protocol:
as §1

The subject of assay [17] is Pichia kudriavzevii. The experiment in a line: Antifungal activity against Candida krusei ATCC 27803 at 10 ug/ml after 48 hrs. A digest of the protocol:
as §1

As for `COC(=O)c1coc(Cc2ccccc2)cc1=O`, the inhibition entry in the assay with Aspergillus fumigatus [1], with Candida parapsilosis, in the assay on Nakaseomyces glabratus, with Pichia kudriavzevii [4], in the assay with Aspergillus flavus [7] and with Aspergillus flavus [10] was “Active” each time. Further, the inhibition entry in the assay with Candida tropicalis and with Candida albicans [14] was “Active” each time. For the same compound, the inhibition result in the assay with Acinetobacter baumannii [2], in the assay on Enterobacter cloacae, in the assay on Burkholderia cepacia, with Pseudomonas aeruginosa, in the assay with Klebsiella pneumoniae [3] and in the assay with Acinetobacter baumannii [5] was “inactive” throughout. In addition, the inhibition entry (in the assay on Staphylococcus aureus [6]; in the assay with Staphylococcus aureus [8]; in assay [9]; with Klebsiella pneumoniae [11]; with Escherichia coli [12]; with Escherichia coli [13]) was “inactive” throughout. Besides, the result in the assay on Candida albicans [15] was inactive.

`C[C@@H](CC(=O)NC(=O)c1coc(Cc2ccccc2)cc1=O)C(=O)O`: the inhibition entry in the assay with Acinetobacter baumannii [2], in the assay with Enterobacter cloacae, in the assay with Burkholderia cepacia, in the assay on Pseudomonas aeruginosa, with Klebsiella pneumoniae [3] and in the assay with Acinetobacter baumannii [5] was “inactive” each time. In addition, the inhibition result (in the assay on Staphylococcus aureus [6]; in the assay with Staphylococcus aureus [8]; in [9]; in the assay on Klebsiella pneumoniae [11]; in the assay with Escherichia coli [12]; with Escherichia coli [13]) was “inactive” throughout. In the assay with Candida albicans [15], the result was inactive.

Consider `CCOC(=O)c1coc(-c2ccccc2)cc1=O`, for which the inhibition result in the assay on Aspergillus fumigatus [16], with Aspergillus fumigatus [1], with Pichia kudriavzevii [17], with Candida parapsilosis, with Nakaseomyces glabratus and in the assay with Pichia kudriavzevii [4] was “Active” each time. Also, the inhibition result with Aspergillus flavus [7], in the assay on Aspergillus flavus [10], in the assay on Candida tropicalis and in the assay with Candida albicans [14] was “Active” throughout.

Regarding `C[C@@H](CC(=O)NC(=O)c1cn(-c2ccccc2)c(Cc2ccccc2)cc1=O)C(=O)O`, the inhibition entry in the assay with Acinetobacter baumannii [2], in the assay on Enterobacter cloacae, in the assay on Burkholderia cepacia, with Pseudomonas aeruginosa, in the assay on Klebsiella pneumoniae [3] and in the assay with Acinetobacter baumannii [5] was “inactive” each time. In addition, the inhibition result (in the assay with Staphylococcus aureus [6]; in the assay on Staphylococcus aureus [8]; in [9]; in the assay on Klebsiella pneumoniae [11]; in the assay on Escherichia coli [12]; with Escherichia coli [13]) was “inactive” in each case.

`COC(=O)[C@@H](C)CC(=O)NC(=O)c1coc(Cc2ccccc2)cc1=O`: in the assay with Candida albicans [15], the outcome was inactive.

As for `NC(=O)c1cn(-c2ccc(F)cc2)c(Cc2ccccc2)cc1=O`, the inhibition entry in the assay on Acinetobacter baumannii [2], in the assay on Enterobacter cloacae, with Burkholderia cepacia, in the assay on Pseudomonas aeruginosa, with Klebsiella pneumoniae [3] and with Acinetobacter baumannii [5] was “inactive” in each case. In addition, the inhibition entry (with Staphylococcus aureus [6]; in the assay on Staphylococcus aureus [8]; in assay [9]; in the assay on Klebsiella pneumoniae [11]; in the assay on Escherichia coli [12]; with Escherichia coli [13]) was “inactive” in each case.

Take `NC(=O)c1coc(Cc2ccccc2)cc1=O`: the inhibition entry in the assay with Acinetobacter baumannii [2], in the assay on Enterobacter cloacae, in the assay on Burkholderia cepacia, with Pseudomonas aeruginosa, in the assay on Klebsiella pneumoniae [3] and in the assay on Acinetobacter baumannii [5] was “inactive” in each case. Moreover, the inhibition entry (in the assay with Staphylococcus aureus [6]; with Staphylococcus aureus [8]; in [9]; in the assay on Klebsiella pneumoniae [11]; in the assay on Escherichia coli [12]; in the assay on Escherichia coli [13]) was “inactive” throughout. Also, in the assay on Candida albicans [15], the result was inactive.
